Laboratory results from PubChem BioAssay.
A number with no mark means an inactive call.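 How the source made its calls, unless noted: active means growth inhibition above 25% in both replicates, a cutoff set 3 SD above the mean; inconclusive means above 25% in only one replicate; inactive means the rest.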

Assay: growth suppression of yeast trafficking mutant, preliminary HTS, modulators of trafficking downstream of Golgi apparatus project, 1536-format plate, OD 615 nm (AID 637; in the data active means inhibition above about 30%)
Details: yeast transport mutant growth, absorbance 615 nm, 18 h; active compounds read high

Row | Structure (SMILES) | inhibition
1 | COc1cc(C(=O)Nc2cccc(-c3nncn3C)c2)cc(OC)c1OC | -5.5%
2 | CCCCN(CC)CCNC(=O)c1cc2c(C)nc3ccccc3c2o1 | -4.43%
3 | Clc1ccc(SCCCCn2ccnc2)cc1 | -1%
4 | CCOC(=O)N1CCC(N2C(=O)c3ccccc3C2Nc2cc(Cl)c(OC)cc2OC)CC1 (stereo not drawn) | 0.83%
5 | O=C(Cn1nc(Cc2cccnc2)c2ccccc2c1=O)NCC1CCCO1 (stereo not drawn) | 3.5%
6 | CCn1cc(SCC(=O)NCC2CCCO2)c2ccccc21 (stereo not drawn) | -0.5%
7 | Cc1noc(C)c1S(=O)(=O)N1CCN(Cc2ccc3c(c2)OCO3)CC1 | 0%
8 | CCOC(=O)c1ccc(N2Cc3cc(C)c(C)cc3C2)cc1O | 10.3%

Assay: OD615 S. cerevisiae growth inhibition, permissive medium, pilot counter-assay, permissive growth control for S. cerevisiae lifespan shortening project (AID 705)
Details: OD615, 24 h, at 10 µM, active compounds read high
Summary of the method: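 System: Engineered DeaD yeast | Buffer or medium: SC raffinose/galactose permissive medium | Doses: 10 µM single dose, 0.25% DMSO | Times: 24 h exposure, 30 °C | Measured by: OD615 turbidity read | Read-out: Yeast growth inhibition indicated by reduced 24 h OD615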

Row | Structure (SMILES) | growth inhibition
9 | O=C(NCCN1CCCCCC1)c1ccc(CS(=O)(=O)c2ccc(Br)cc2)o1 | -6.86%
10 | Cc1ccc(S(=O)(=O)NCCOC(=O)Nc2sc(=S)n(C)c2C)cc1 | 6.39%
11 | COc1ccccc1CC(=O)Nc1ccc(OC)c(OC)c1 | -8.11%
12 | CCN(CC)C(=O)C1CCCc2c1[nH]c1ccc(Cl)cc21 (stereo not drawn) | -16%
13 | CCOC(=O)N1CCC(NC(=O)C2CCCN(C(=O)c3cc4sccc4n3C)C2)CC1 (stereo not drawn) | -18%
14 | CCOC(=O)c1[nH]c(C)c(C(=O)Nc2ccc(Cl)cc2)c1C | -1.96%
15 | O=C(NC(=O)c1cccc(F)c1)OC[C@@H]1CCCN2CCCC[C@H]12 | 1.28%
16 | COc1ccccc1-n1c(=O)[nH]c2c(C(N)=O)nc(-c3cccnc3)nc21 | -7.79%
17 | CC1(C)CC(=O)c2cnc(NC(=O)Cc3ccc(Cl)cc3)nc2C1 | -5.41%
18 | CC(C)(NC(=O)N1CCCC1)c1cccc(C(C)(C)NC(=O)N2CCCC2)c1 | 0.795%
19 | COc1ccc(NC(=O)C2CCCN(S(=O)(=O)c3cccc4cccnc34)C2)cc1OC (stereo not drawn) | -1.21%
20 | CCOc1ccc(CCN2C(=O)C3C4C=CC(C4)C3C2=O)cc1OCC (stereo not drawn) | 0.49%
21 | COc1ccc(S(=O)(=O)N2CCN(c3ccc(C)cc3C)CC2)cc1OC | 0.1%
22 | O=C(C1CCN(c2nnc(-n3cccc3)s2)CC1)N1CCc2ccccc2C1 | 1.58%
23 | CCOc1cc(C2C3=C(CCCC3=O)N(C)C3=C2C(=O)CCC3)cc(Cl)c1O | -11.5%
24 | O=C(OCN1C(=O)c2ccccc2C1=O)C1CCCCC1 | 0.93%
25 | Cc1ccc2cccc(SCC(=O)N3CCOCC3)c2n1 | 2.63%
26 | c1ccn2c(SCc3ccc4c(c3)OCCO4)nnc2c1 | 6.86%
27 | c1ccc(C(Cc2nc(-c3ccccn3)no2)c2ccccc2)cc1 | -9.91%
28 | COC(=O)C(C)Sc1nnc2n(-c3cccc(C)c3)c(=O)c3c4c(sc3n12)CCCC4 (stereo not drawn) | -9.47%

Row | Structure (SMILES) | growth inhibition
29 | Cc1ccc(-c2noc(CN3C(C)CCCC3C)n2)cc1 (stereo not drawn) | -3.56%
30 | CCn1c(SCC(=O)Nc2ccc(Cl)cc2)nnc1C1CC1 | 5.96%
31 | COc1ccc(C2CC(c3ccco3)n3ncnc3N2)cc1 (stereo not drawn) | -4.26%
32 | COc1ccc(NC(=O)c2cc(C3CC3)on2)c(OC)c1 | 4.41%
33 | COc1cc(OC)c2c(c1)OC(c1ccc(OC)c(OC)c1)C(O)C2=O (stereo not drawn) | -13.6%
34 | N#CCCN(Cc1cccnc1)C(=O)Nc1ccc(Cl)c(Cl)c1 | -13.1%
35 | O=C(c1cccc(F)c1)N1CCc2ccccc21 | -19.5%
36 | COc1ccc(NC(=O)C2CCCCN2S(=O)(=O)c2ccc(F)cc2)cc1 (stereo not drawn) | -18.5%
37 | CCN(CC)C(=O)Cn1ncc2c1-c1ccccc1OC2 | -13.3%
38 | Cn1c(=O)oc2cc(S(=O)(=O)NC3CCN(Cc4ccccc4)CC3)ccc21 | -5.47%
39 | COCCOC(=O)c1[nH]c2c(c1C)C(=O)CC(c1ccco1)C2 (stereo not drawn) | -16%
40 | COc1ccccc1NC(=O)N(C1CCCC1)C1CCN(C(C)=O)CC1 | -2.26%
41 | COc1cc(C(=O)Nc2cccc(-c3nncn3C)c2)cc(OC)c1OC | 2.38%
42 | CCCCN(CC)CCNC(=O)c1cc2c(C)nc3ccccc3c2o1 | 10%
43 | Clc1ccc(SCCCCn2ccnc2)cc1 | 1.02%
44 | CCOC(=O)N1CCC(N2C(=O)c3ccccc3C2Nc2cc(Cl)c(OC)cc2OC)CC1 (stereo not drawn) | 3.33%
45 | O=C(Cn1nc(Cc2cccnc2)c2ccccc2c1=O)NCC1CCCO1 (stereo not drawn) | -1.69%
46 | CCn1cc(SCC(=O)NCC2CCCO2)c2ccccc21 (stereo not drawn) | 4.53%
47 | Cc1noc(C)c1S(=O)(=O)N1CCN(Cc2ccc3c(c2)OCO3)CC1 | -5.76%
48 | CCOC(=O)c1ccc(N2Cc3cc(C)c(C)cc3C2)cc1O | -10.9%
